Test results reported in ChEMBL document CHEMBL4011622, “The Structure-Activity Relationship of a Tetrahydroisoquinoline Class of N-Methyl-d-Aspartate Receptor Modulators that Potentiates GluN2B-Containing N-Methyl-d-Aspartate Receptors” (J Med Chem, 2017).

Tests used:
[1] = biological target: T1, Glutamate NMDA receptor; Grin1/Grin2b (Rattus norvegicus) (UniProt P35439+Q00960); assay: Positive allosteric modulation of recombinant rat GluN1/GluN2B receptor expressed in xenopus laevis oocyte assessed as potentiation of glutamate and glycine-induced current response at 10 uM at holding potential -40mV by two electrode voltage clamp method relative to control; details: 30 uM, in the assay text read “at 30 uM” for “at 10 uM”
Method in brief: (§1)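 Two-electrode voltage clamp at -40 mV, 23°C, pH 7.4 Ba²⁺ recording solution, on Xenopus oocytes expressing rat NMDA receptors. Currents were evoked by 100 µM glutamate plus 30 µM glycine, with compound co-applied (DMSO 0.05–0.5% final). […] Each compound used at least 4 oocytes from at least 2 frogs.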

[2] = biological target: T2, Ionotropic glutamate receptor NMDA 1/2D (Rattus norvegicus) (UniProt P35439+Q62645); assay: Positive allosteric modulation of recombinant rat GluN1/GluN2D receptor expressed in xenopus laevis oocyte assessed as potentiation of glutamate and glycine-induced current response at 10 uM at holding potential -40mV by two electrode voltage clamp method relative to control; method in brief: as §1
[3] = biological target: Glutamate NMDA receptor; Grin1/Grin2b (Rattus norvegicus, UniProt P35439+Q00960); assay: Positive allosteric modulation of recombinant rat GluN1/GluN2B receptor expressed in xenopus laevis oocyte assessed as potentiation of glutamate and glycine-induced current response at holding potential -40mV by two electrode voltage clamp method
Method in brief: (§2)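 Two-electrode voltage clamp at -40 mV, 23°C, pH 7.4 Ba²⁺ recording solution, on Xenopus oocytes expressing rat NMDA receptors. Currents were evoked by 100 µM glutamate plus 30 µM glycine, with compound co-applied (DMSO 0.05–0.5% final). Each compound used at least 4 oocytes from at least 2 frogs.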

[4] = biological target: Glutamate NMDA receptor; Grin1/Grin2c (Rattus norvegicus, UniProt P35439+Q00961); assay: Positive allosteric modulation of recombinant rat GluN1/GluN2C receptor expressed in xenopus laevis oocyte assessed as potentiation of glutamate and glycine-induced current response at holding potential -40mV by two electrode voltage clamp method; method in brief: as §2
[5] = biological target: T3, Glutamate NMDA receptor; Grin1/Grin2c (Rattus norvegicus) (UniProt P35439+Q00961); assay: Positive allosteric modulation of recombinant rat GluN1/GluN2C receptor expressed in xenopus laevis oocyte assessed as potentiation of glutamate and glycine-induced current response at 10 uM at holding potential -40mV by two electrode voltage clamp method relative to control; details: for Emax: 10 uM; for Activity: 30 uM, in the assay text read “at 30 uM” for “at 10 uM”; method in brief: as §1
[6] = biological target: Ionotropic glutamate receptor NMDA 1/2D (Rattus norvegicus, UniProt P35439+Q62645); assay: Positive allosteric modulation of recombinant rat GluN1/GluN2D receptor expressed in xenopus laevis oocyte assessed as potentiation of glutamate and glycine-induced current response at holding potential -40mV by two electrode voltage clamp method; method in brief: as §2
[7] = biological target: T3, Glutamate NMDA receptor; Grin1/Grin2c (Rattus norvegicus); assay: Positive allosteric modulation of recombinant rat GluN1/GluN2C receptor expressed in xenopus laevis oocyte assessed as potentiation of glutamate and glycine-induced current response at 30 uM at holding potential -40mV by two electrode voltage clamp method relative to control; method in brief: as §2
[8] = biological target: T1, Glutamate NMDA receptor; Grin1/Grin2b (Rattus norvegicus); assay: Positive allosteric modulation of recombinant rat GluN1/GluN2B receptor expressed in xenopus laevis oocyte assessed as potentiation of glutamate and glycine-induced current response at 30 uM at holding potential -40mV by two electrode voltage clamp method relative to control; method in brief: as §1
[9] = biological target: T2, Ionotropic glutamate receptor NMDA 1/2D (Rattus norvegicus); assay: Positive allosteric modulation of recombinant rat GluN1/GluN2D receptor expressed in xenopus laevis oocyte assessed as potentiation of glutamate and glycine-induced current response at 30 uM at holding potential -40mV by two electrode voltage clamp method relative to control; method in brief: as §2
[10] = biological target: T3, Glutamate NMDA receptor; Grin1/Grin2c (Rattus norvegicus); assay: Positive allosteric modulation of recombinant rat GluN1/GluN2C receptor expressed in xenopus laevis oocyte assessed as potentiation of glutamate and glycine-induced current response at 30 uM at holding potential -40mV by two electrode voltage clamp method relative to control
[11] = biological target: T1, Glutamate NMDA receptor; Grin1/Grin2b (Rattus norvegicus); assay: Positive allosteric modulation of recombinant rat GluN1/GluN2B receptor expressed in xenopus laevis oocyte assessed as potentiation of glutamate and glycine-induced current response at 30 uM at holding potential -40mV by two electrode voltage clamp method relative to control
[12] = biological target: T3, Glutamate NMDA receptor; Grin1/Grin2c (Rattus norvegicus); assay: Positive allosteric modulation of recombinant rat GluN1/GluN2C receptor expressed in xenopus laevis oocyte assessed as compound concentration required to show two fold increase in glutamate and glycine-induced current response at holding potential -40mV by two electrode voltage clamp method
[13] = biological target: T2, Ionotropic glutamate receptor NMDA 1/2D (Rattus norvegicus); assay: Positive allosteric modulation of recombinant rat GluN1/GluN2D receptor expressed in xenopus laevis oocyte assessed as compound concentration required to show two fold increase in glutamate and glycine-induced current response at holding potential -40mV by two electrode voltage clamp method
[14] = biological target: T1, Glutamate NMDA receptor; Grin1/Grin2b (Rattus norvegicus); assay: Positive allosteric modulation of recombinant rat GluN1/GluN2B receptor expressed in xenopus laevis oocyte assessed as compound concentration required to show two fold increase in glutamate and glycine-induced current response at holding potential -40mV by two electrode voltage clamp method

| Structure (SMILES) | Emax [1] [%] | Activity [2] [%] | EC50 [3] [µM] | EC50 [4] [µM] | Emax [5] [%] | Activity [5] [%] | EC50 [6] [µM] | Emax [2] [%] | Activity [7] [%] | Emax [7] [%] | Activity [8] [%] | Emax [8] [%] | Activity [9] [%] | Emax [9] [%] | Activity [10] [%] | Activity [11] [%] | CD [12] [µM] | CD [13] [µM] | CD [14] [µM] |
| --- | --- | --- | --- | --- | --- | --- | --- | --- | --- | --- | --- | --- | --- | --- | --- | --- | --- | --- | --- |
| CCOc1ccc(OCC2c3ccc(OC(C)C)cc3CCN2C(=O)c2cccc(Cl)c2)cc1 (stereo not given) | 158 | 102 | 5.3 | 1.8 | 128 | 126 | – | – | – | – | – | – | – | – | – | – | – | – | – |
| CCOc1ccc(OCC2c3ccc(OC4CCCC4)cc3CCN2C(=O)c2cccc(Cl)c2)cc1 (stereo not given) | 221 | 193 | 4 | 4.2 | 210 | 187 | 4.3 | 188 | – | – | – | – | – | – | – | – | – | – | – |
| COc1ccc(OCC2c3ccc(OC4CCCCC4)cc3CCN2C(=O)c2cccc(Cl)c2)cc1 (stereo not given) | – | – | 2.7 | 1.2 | – | – | 1.9 | – | 222 | 225 | 259 | 265 | 309 | 317 | – | – | – | – | – |
| CC(C)Oc1ccc(OCC2c3ccc(OC(C)C)cc3CCN2C(=S)c2cccc(C(F)(F)F)c2)cc1 (stereo not given) | – | – | 0.27 | 0.34 | – | – | 0.33 | – | – | 162 | – | 191 | – | 133 | – | – | – | – | – |
| COc1ccc(OCC2c3ccc(OC(C)C)cc3CCN2C(=O)c2cccc(I)c2)cc1 (stereo not given) | – | – | 1.7 | 0.69 | – | – | 1.6 | – | 215 | 310 | 159 | 172 | 408 | 414 | – | – | – | – | – |
| COc1ccc(OCC2c3ccc(N4CCOCC4)cc3CCN2C(=O)c2cccc(Cl)c2)cc1 (stereo not given) | – | – | 9.3 | 4.7 | – | – | 22 | – | 273 | 342 | 146 | 188 | 231 | 413 | – | – | – | – | – |
| CCOc1ccc(OCC2c3ccc(OC(C)C)cc3CCN2C(=S)c2cccc(C(F)(F)F)c2)cc1 (stereo not given) | – | – | 0.72 | 0.35 | – | – | 0.45 | – | – | 141 | – | 190 | – | 128 | – | – | – | – | – |
| COc1ccc(OCC2c3ccc(N4CCOCC4)cc3CCN2C(=O)c2cccc(Br)c2)cc1 (stereo not given) | – | – | 4.8 | 3 | – | – | 4.3 | – | 279 | 314 | 152 | 165 | 284 | 425 | – | – | – | – | – |
| COc1ccc(OC[C@@H]2c3ccc(OC(C)C)cc3CCN2C(=O)c2cccc(Cl)c2)cc1 | – | – | – | – | – | – | 3.8 | – | – | 277 | – | 276 | – | 267 | – | – | 3.5 | 4.4 | 3.5 |

Now from value to compound, other results behind:

| Emax [1] [%] | Activity [2] [%] | EC50 [3] [µM] | EC50 [4] [µM] | Emax [5] [%] | Activity [5] [%] | EC50 [6] [µM] | Emax [2] [%] | Activity [7] [%] | Emax [7] [%] | Activity [8] [%] | Emax [8] [%] | Activity [9] [%] | Emax [9] [%] | Activity [10] [%] | Activity [11] [%] | Structure (SMILES) | CD [12] [µM] | CD [13] [µM] | CD [14] [µM] |
| --- | --- | --- | --- | --- | --- | --- | --- | --- | --- | --- | --- | --- | --- | --- | --- | --- | --- | --- | --- |
| – | 99 | – | – | – | – | – | – | – | – | – | – | – | – | 110 | 108 | COc1ccccc1OCC1c2ccc(OC(C)C)cc2CCN1C(=O)c1cccc(Cl)c1 (stereo not given) | – | – | – |
| – | – | 7.8 | 2.4 | – | – | 3 | – | 285 | 294 | 158 | 167 | 329 | 344 | – | – | CCOc1ccc2c(c1)CCN(C(=O)c1cccc(Cl)c1)C2COc1ccc(OC)cc1 (stereo not given) | – | – | – |
| 204 | 312 | 3.9 | 1.8 | 286 | 270 | 2.6 | 338 | – | – | – | – | – | – | – | – | COc1ccc(OCC2c3ccc(OC(C)C)cc3CCN2C(=O)c2cccc(Br)c2)cc1 (stereo not given) | – | – | – |
| – | – | 0.55 | 1.4 | – | – | 1.2 | – | – | 170 | – | 184 | – | 159 | – | – | CCOc1ccc(OCC2c3ccc(OC(C)C)cc3CCN2C(=S)c2cccc(F)c2)cc1 (stereo not given) | – | – | – |
